In brackets after ≈: the same amount, converted by molar mass. Activity calls are given as the source filed them. The rule behind the calls is not given here.
Tests used:
[1] = system: Bacteria; assay: In vitro antimicrobial activity against gram-negative organisms (10); type: functional
Summary of the method: (§1)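 Broth microdilution per NCCLS guidance. Serial dilutions of each agent in microtiter plates are inoculated with each organism to 10⁵ CFU/mL and incubated 18–22 h at 35 C in ambient air. MIC is the lowest concentration giving complete growth inhibition, judged by the unaided eye.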

[2] = system: Staphylococcus sp.; assay: In vitro antimicrobial activity against Staphylococci; type: functional, staphyl ococcus species; summary of the method: as §1
[3] = system: Enterococcus sp.; assay: In vitro antimicrobial activity against Enterococci; type: functional; summary of the method: as §1
[4] = The inhibitory activity of compound against MraY or MurG at 100 ug/mL; No Inhibition
[5] = The inhibitory activity of compound against MraY or MurG at 12.5 ug/mL; No Inhibition
[6] = The inhibitory activity of compound against MraY or MurG at 25 ug/mL; No Inhibition
[7] = The inhibitory activity of compound against MraY or MurG at 50 ug/mL; No Inhibition
[8] = The inhibitory activity of compound against MraY or MurG at 6.25 ug/mL; No Inhibition

| SMILES | MIC [1] [µg/mL] | MIC [2] [µg/mL] | MIC [3] [µg/mL] | Inhibitory activity [4] | Inhibitory activity [5] | Inhibitory activity [6] | Inhibitory activity [7] | Inhibitory activity [8] |
| --- | --- | --- | --- | --- | --- | --- | --- | --- |
| COc1ccc(Cn2c(=O)ccn([C@@H]3OC([C@H](O)[C@H](NCCCNC(=O)[C@@H](CC(C)C)NC(=O)[C@H](CCC/N=C(\N)N[N+](=O)[O-])NC(=O)N[C@H](C(=O)OCc4ccccc4)C(C)C)C(=O)OC(C)(C)C)[C@@H](O[Si](C)(C)C(C)(C)C)[C@H]3O[Si](C)(C)C(C)(C)C)c2=O)cc1 (stereo partly drawn) | > 128 | > 128 | > 128 | – | – | – | – | – |
| COc1ccc(Cn2c(=O)ccn([C@@H]3OC([C@H](O)[C@H](NCCCNC(=O)[C@H](N)CC(C)C)C(=O)O)[C@@H](O)[C@H]3O)c2=O)cc1 (stereo partly drawn) | > 128 | > 128 | 128 (≈ 211 µM) | – | – | – | – | – |
| COc1ccc(Cn2c(=O)ccn([C@@H]3OC([C@H](O)[C@H](NCCCNC(=O)[C@@H](CC(C)C)NC(=O)[C@H](CCC/N=C(\N)N[N+](=O)[O-])NC(=O)N[C@H](C(=O)OCc4ccccc4)C(C)C)C(=O)O)[C@@H](O)[C@H]3O)c2=O)cc1 (stereo partly drawn) | > 128 | > 128 | > 128 | – | – | – | – | – |
| COc1ccc(Cn2c(=O)ccn([C@@H]3OC([C@H](O)[C@H](NCCCNC(=O)[C@@H](CCC(=O)OC(C)(C)C)NC(=O)OCc4ccccc4)C(=O)OC(C)(C)C)[C@@H](O[Si](C)(C)C(C)(C)C)[C@H]3O[Si](C)(C)C(C)(C)C)c2=O)cc1 (stereo partly drawn) | > 128 | 128 (≈ 117 µM) | > 128 | – | – | – | – | – |
| COc1ccc(Cn2c(=O)ccn([C@@H]3OC([C@H](O)[C@H](NCCCNC(=O)[C@H](N)CCC(=O)OC(C)(C)C)C(=O)OC(C)(C)C)[C@@H](O[Si](C)(C)C(C)(C)C)[C@H]3O[Si](C)(C)C(C)(C)C)c2=O)cc1 (stereo partly drawn) | > 128 | > 128 | > 128 | inactive | inactive | inactive | inactive | inactive |
| COc1ccc(Cn2c(=O)ccn([C@@H]3OC([C@H](O)[C@H](NCCCNC(=O)[C@H](N)CC(C)C)C(=O)OC(C)(C)C)[C@@H](O)[C@H]3O)c2=O)cc1 (stereo partly drawn) | > 128 | > 128 | > 128 | – | – | – | – | – |
| COc1ccc(Cn2c(=O)ccn([C@@H]3OC([C@H](O)[C@H](NCCCNC(=O)[C@@H](CC(C)C)NC(=O)OCc4ccccc4)C(=O)OC(C)(C)C)[C@@H](O)[C@H]3O)c2=O)cc1 (stereo partly drawn) | > 128 | > 128 | > 128 | – | – | – | – | – |
| COc1ccc(Cn2c(=O)ccn([C@@H]3OC([C@H](O)[C@H](NCCCNC(=O)[C@@H](CCCCNC(=O)OCc4ccccc4)NC(=O)OCc4ccccc4)C(=O)OC(C)(C)C)[C@@H](O[Si](C)(C)C(C)(C)C)[C@H]3O[Si](C)(C)C(C)(C)C)c2=O)cc1 (stereo partly drawn) | > 128 | > 128 | > 128 | – | – | – | – | – |
| CC(C)C(O)[C@@H](NC(=O)OCc1ccccc1)C(=O)NCCCN[C@H](C(=O)OC(C)(C)C)[C@@H](O)C1O[C@@H](n2ccc(=O)[nH]c2=O)[C@H](O[Si](C)(C)C(C)(C)C)[C@@H]1O[Si](C)(C)C(C)(C)C (stereo partly drawn) | > 128 | > 128 | 64 (≈ 69.4 µM) | – | – | – | – | – |
| COc1ccc(Cn2c(=O)ccn([C@@H]3OC([C@H](O)[C@H](NCCCNC(=O)[C@H](N)CCc4ccccc4)C(=O)OC(C)(C)C)[C@@H](O[Si](C)(C)C(C)(C)C)[C@H]3O[Si](C)(C)C(C)(C)C)c2=O)cc1 (stereo partly drawn) | > 128 | > 128 | > 128 | inactive | inactive | inactive | inactive | inactive |
| COc1ccc(Cn2c(=O)ccn([C@@H]3OC([C@H](O)[C@H](NCCCNC(=O)[C@@H](CCc4ccccc4)NC(=O)OCc4ccccc4)C(=O)OC(C)(C)C)[C@@H](O[Si](C)(C)C(C)(C)C)[C@H]3O[Si](C)(C)C(C)(C)C)c2=O)cc1 (stereo partly drawn) | > 128 | 128 (≈ 119 µM) | 128 (≈ 119 µM) | – | – | – | – | – |

From ChEMBL document CHEMBL1145867, “Muraymycins, novel peptidoglycan biosynthesis inhibitors: synthesis and SAR of their analogues” (2003)
